Measured values as given in paper PMC4201300 (Biochemistry, 2014).
Square brackets hold non-standard residues; d marks the D form. Peptide text beside a SMILES is read from it. pT = C[C@@H](OP(=O)(O)O)[C@H](N)C(=O)O

Experiments:
[1] = molecular target: T1, Pellino1 FHA domain (amino acids 2–287) (Mus musculus, UniProt Q8C669); test: Fluorescence polarization peptide binding assay, Pellino1 FHA domain; conditions: ratio of KD values
T1 sequence (Q8C669 2-287): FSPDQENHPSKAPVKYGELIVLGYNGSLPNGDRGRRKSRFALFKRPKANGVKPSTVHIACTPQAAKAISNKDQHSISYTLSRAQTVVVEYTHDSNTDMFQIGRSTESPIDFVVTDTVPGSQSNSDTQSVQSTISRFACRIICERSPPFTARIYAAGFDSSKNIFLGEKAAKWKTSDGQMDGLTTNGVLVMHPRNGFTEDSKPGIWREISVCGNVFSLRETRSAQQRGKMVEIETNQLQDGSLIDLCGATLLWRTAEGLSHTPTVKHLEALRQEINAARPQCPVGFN
Summary of the method: (§1)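 His6-tagged FHA domains were expressed in E. coli BL21(DE3) pLys. The tag was removed with TEV during dialysis (4 °C for Pellino1, 22 °C for Pellino3a/3b), then cation exchange (pH 6 Pellino1/3b, pH 5.5 Pellino3a) and gel filtration. 50 nM N-terminally fluorescein-labelled phosphopeptide was titrated with 0–190 μM domain in PBS pH 7.4 at 25 °C. Baseline-corrected polarization was fit to a simple isotherm; mean KD from ≥3 experiments, expressed relative to pT141+3Y KD.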

[2] = molecular target: T2, Pellino2 FHA domain (amino acids 15–275 of Pellino2) (Homo sapiens, UniProt Q9HAT8); test: Fluorescence polarization peptide binding assay, Pellino2 FHA domain; conditions: for fold change in KD relative to pT141+3Y (preference for the pTxxY motif): binding weaker than for pT141+3Y, Figure 4A
T2 sequence (Q9HAT8 15-275): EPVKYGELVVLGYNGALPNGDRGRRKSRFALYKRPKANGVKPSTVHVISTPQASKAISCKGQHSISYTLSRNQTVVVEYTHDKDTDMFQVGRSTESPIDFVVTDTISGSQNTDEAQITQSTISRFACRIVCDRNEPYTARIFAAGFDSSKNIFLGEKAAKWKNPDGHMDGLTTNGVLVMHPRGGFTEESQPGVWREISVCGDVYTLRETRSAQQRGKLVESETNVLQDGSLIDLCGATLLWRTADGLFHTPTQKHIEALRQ

[3] = molecular target: T3, Pellino3a FHA domain (amino acids 40–305) (Homo sapiens, UniProt Q8N2H9); test: Fluorescence polarization peptide binding assay, Pellino3a FHA domain; conditions: ratio of KD values
T3 sequence (Q8N2H9 40-305): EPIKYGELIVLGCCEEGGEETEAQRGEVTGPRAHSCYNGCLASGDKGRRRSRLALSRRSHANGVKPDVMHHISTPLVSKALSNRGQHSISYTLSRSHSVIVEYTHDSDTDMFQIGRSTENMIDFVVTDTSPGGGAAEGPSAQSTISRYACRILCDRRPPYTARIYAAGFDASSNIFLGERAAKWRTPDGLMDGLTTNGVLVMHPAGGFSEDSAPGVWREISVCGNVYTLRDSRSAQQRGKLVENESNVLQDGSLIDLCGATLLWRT
Summary of the method: as §1

[4] = molecular target: T4, Pellino3b FHA domain (amino acids 2–304) (Homo sapiens, UniProt Q8N2H9); test: Fluorescence polarization peptide binding assay, Pellino3b FHA domain; conditions: ratio of KD values
T4 sequence (Q8N2H9 2-304 isoform Q8N2H9-2): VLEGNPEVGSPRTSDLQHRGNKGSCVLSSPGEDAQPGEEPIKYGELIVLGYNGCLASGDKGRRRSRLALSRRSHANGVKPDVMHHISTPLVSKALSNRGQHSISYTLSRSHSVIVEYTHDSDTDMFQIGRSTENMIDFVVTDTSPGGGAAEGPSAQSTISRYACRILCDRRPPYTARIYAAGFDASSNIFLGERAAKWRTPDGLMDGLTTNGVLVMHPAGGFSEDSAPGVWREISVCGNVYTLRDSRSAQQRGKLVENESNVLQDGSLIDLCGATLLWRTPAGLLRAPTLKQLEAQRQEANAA
Summary of the method: as §1

Pellino2 = Pellino2 (UniProt Q9HAT8); test: GST pull-down from lysate, Xpress and pT blots; conditions: reference: wild-type IRAK1-197; sites T141
[5] = molecular target: Pellino2 FHA domain, 15-275 (UniProt Q9HAT8); test: fluorescence polarization titration; conditions: reference: pT141+3S peptide (native S144); sites S144
[6] = molecular target: IRAK1pT141 peptide (amino acids 137–145 of IRAK1 with phosphothreonine at 141) (human) (UniProt P51617); test: fluorescence polarisation
[7] = molecular target: scrambled version of the pT141 peptide; test: fluorescence polarisation
[8] = molecular target: T5, Pellino2 FHA domain (amino acids 15–275 of Pellino2) (human, UniProt Q9HAT8 15-275); test: fluorescence polarisation
T5 sequence (looked up): T2 sequence (Q9HAT8 15-275)

[9] = molecular target: T6, Pellino1 FHA domain (amino acids 2–287, mouse) (mouse, UniProt Q8C669 2-287); test: fluorescence polarisation
T6 sequence (looked up): T1 sequence (Q8C669 2-287)

[10] = molecular target: T7, Pellino3b FHA domain (amino acids 2–304) (human, UniProt Q8N2H9-2 2-304); test: fluorescence polarisation
T7 sequence (looked up): T4 sequence (Q8N2H9 2-304 isoform Q8N2H9-2)

Chain of IRAK1pT141 peptide (amino acids 137–145 of IRAK1 with phosphothreonine at 141) (human) (P51617 whole entry, looked up, the tested form may be a part): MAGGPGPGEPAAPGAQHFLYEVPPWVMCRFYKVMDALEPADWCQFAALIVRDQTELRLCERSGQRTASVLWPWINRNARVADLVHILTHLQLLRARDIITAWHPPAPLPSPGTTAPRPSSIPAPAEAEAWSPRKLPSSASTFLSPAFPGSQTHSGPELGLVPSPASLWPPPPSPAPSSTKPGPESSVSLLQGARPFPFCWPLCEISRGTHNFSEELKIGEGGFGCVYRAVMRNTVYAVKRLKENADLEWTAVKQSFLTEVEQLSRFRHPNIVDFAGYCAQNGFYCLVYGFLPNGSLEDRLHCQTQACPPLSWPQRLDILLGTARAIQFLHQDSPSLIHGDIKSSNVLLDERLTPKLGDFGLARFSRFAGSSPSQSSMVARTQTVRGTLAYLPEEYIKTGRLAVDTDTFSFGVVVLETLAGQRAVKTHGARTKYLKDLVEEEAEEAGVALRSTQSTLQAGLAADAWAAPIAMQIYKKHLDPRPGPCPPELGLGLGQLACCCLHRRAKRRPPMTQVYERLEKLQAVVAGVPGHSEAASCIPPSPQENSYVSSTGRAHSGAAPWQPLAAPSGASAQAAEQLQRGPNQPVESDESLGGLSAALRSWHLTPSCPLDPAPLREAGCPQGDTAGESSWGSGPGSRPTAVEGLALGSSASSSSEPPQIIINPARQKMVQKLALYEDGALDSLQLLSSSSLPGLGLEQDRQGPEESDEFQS
Chain of Pellino2 FHA domain, 15-275 (Q9HAT8 whole entry, looked up, the tested form may be a part): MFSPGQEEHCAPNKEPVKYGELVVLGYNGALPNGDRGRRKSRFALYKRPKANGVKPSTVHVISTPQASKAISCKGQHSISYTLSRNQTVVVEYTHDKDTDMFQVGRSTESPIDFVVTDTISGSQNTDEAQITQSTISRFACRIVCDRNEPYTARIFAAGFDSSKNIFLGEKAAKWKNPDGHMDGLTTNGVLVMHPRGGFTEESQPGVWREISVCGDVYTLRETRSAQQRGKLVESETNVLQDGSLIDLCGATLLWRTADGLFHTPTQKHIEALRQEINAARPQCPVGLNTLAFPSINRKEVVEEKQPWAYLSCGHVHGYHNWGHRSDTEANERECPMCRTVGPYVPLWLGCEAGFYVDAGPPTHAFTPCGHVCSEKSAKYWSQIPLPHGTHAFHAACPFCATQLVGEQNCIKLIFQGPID

CC(C)C[C@H](NC(=O)[C@H](Cc1ccccc1)NC(=O)[C@@H](NC(=O)[C@H](CO)NC(=O)[C@H](CO)NC(=O)[C@H](C)NC(=O)[C@H](CO)NC(=O)[C@@H](N)Cc1ccc(O)cc1)[C@@H](C)OP(=O)(O)O)C(=O)N[C@@H](CC(=O)O)C(=O)N1CCC[C@H]1C(N)=O [IRAK1pT141+3D] (H-YSASS[pT]FLDP-NH2; N-terminus assumed)
times weaker binding than for the pT141+3Y peptide [1]: at least 13 times | fold change in KD relative to pT141+3Y (preference for the pTxxY motif) [2]: 23 fold | times weaker binding than for the pT141+3Y peptide [3]: at least 13 times | times weaker binding than for the pT141+3Y peptide [4]: at least 13 times

CC[C@H](C)[C@H](NC(=O)[C@H](CC(C)C)NC(=O)[C@H](Cc1ccccc1)NC(=O)[C@@H](NC(=O)[C@H](CO)NC(=O)[C@H](CO)NC(=O)[C@H](C)NC(=O)[C@H](CO)NC(=O)[C@@H](N)Cc1ccc(O)cc1)[C@@H](C)OP(=O)(O)O)C(=O)N1CCC[C@H]1C(N)=O [IRAK1pT141+3I] (H-YSASS[pT]FLIP-NH2; N-terminus assumed)
fold change in KD relative to pT141+3Y (preference for the pTxxY motif) [2]: 12 fold

CC(C)C[C@H](NC(=O)[C@H](Cc1ccccc1)NC(=O)[C@@H](NC(=O)[C@H](CO)NC(=O)[C@H](CO)NC(=O)[C@H](C)NC(=O)[C@H](CO)NC(=O)[C@@H](N)Cc1ccc(O)cc1)[C@@H](C)OP(=O)(O)O)C(=O)N[C@@H](Cc1ccc(O)cc1)C(=O)N1CCC[C@H]1C(N)=O [IRAK1pT141+3Y] (H-YSASS[pT]FLYP-NH2; N-terminus assumed)
KD fold stronger than that for pT141+3S ([2]; ratio of KD values): 4.6 fold

IRAK1 1-197 (from UniProt P51617) T141A
binding against the reference (Pellino2): weaker

IRAK1 137-145 (from UniProt P51617) pT141+3D peptide
fold change (fold weaker KD) [5]: 5

Pellino2 FHA domain (amino acids 15–275 of Pellino2) (from UniProt Q9HAT8 15-275) (domain or fragment)
Kd [6]: 820 nM

B1: Pellino2 FHA domain (amino acids 15–275 of Pellino2) (domain or fragment)
chain: T2 sequence (Q9HAT8 15-275)
fold weaker affinity than for pT141 [7]: > 100 fold

B2: pT141+3Y peptide (IRAK1pT141 with tyrosine at position +3) (peptide)
peptide: fluorescein-YSSAS[pT]FLYP-NH2
modifications: also: fluorescein: FITC or 5,6-FAM
Kd [8]: 180 nM | Kd [9]: 770 nM | binding result [10]: binds

B3: pT141+3I peptide (IRAK1pT141 with isoleucine at position +3) (peptide)
peptide: fluorescein-YSSAS[pT]FLIP-NH2
modifications: also: fluorescein: FITC or 5,6-FAM
Kd [9]: 1800 nM | binding result [10]: binds
